# Reference: ChEMBL document CHEMBL4689842, “EUbOPEN Chemogenomics Library wave 1” (2021)
# Several values for one entry are separate records, joined by “and”; a condition that tells them apart may be missing. Identical values can stand only once.
# System: HEK-293T
# Experiment: Multiplex assay against HEK293T;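 as to Population Tubulin-Different-Phenotype (%): share of the cells with healthy nuclei that show this phenotype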
# Type: toxicity, cell-based
# Details: human
# Summary of the method: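 Four dyes were applied at seeding to live cells: Hoechst33342, BioTracker Green Microtubule Cytoskeleton Dye, MitoTracker Red and Annexin V Alexa Fluor 680. Imaging after compound addition used a CQ1 microscope at 37°C and 5% CO2. CellPathfinder machine-learning gating then sorted cells into Hoechst high-intensity objects or normal cells, normal cells into healthy, pyknosed or fragmented nuclei, and pyknosed cells into mitotic or apoptotic, with tubulin, mitochondrial-mass and membrane-permeability phenotypes given as per cents of healthy-nucleus cells.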
# [1] = 12 h, 1 µM, compound concentration 1 uM, replicate 1
# [2] = 12 h, 1 µM, compound concentration 1 uM, replicate 2
# [3] = 12 h, 10 µM, compound concentration 10 uM, replicate 1
# [4] = 12 h, 10 µM, compound concentration 10 uM, replicate 2
# [5] = 24 h, 1 µM, compound concentration 1 uM, replicate 1
# [6] = 24 h, 1 µM, compound concentration 1 uM, replicate 2
# [7] = 24 h, 10 µM, compound concentration 10 uM, replicate 1
# [8] = 24 h, 10 µM, compound concentration 10 uM, replicate 2
# [9] = 48 h, 10 µM, compound concentration 10 uM, replicate 1
# [10] = 48 h, 10 µM, compound concentration 10 uM, replicate 2
smiles,measurement,setting,value
CNC(=O)c1nn(C)c2c1C(C)(C)Cc1cnc(Nc3ccc(N4CCN(C)CC4)cc3)nc1-2 [MILCICLIB],Population Apoptotic (%),[1],28%
same,Population Fragmented Nuclei (%),[1],17%
same,Population Healthy Nuclei (%),[1],41%
same,Population Hoechst High Intensity Objects (%),[1],21%
same,Population Membrane Permeable-Phenotype (%),[1],9%
same,Population Mitochondria Different-Phenotype (%),[1],25%
same,Population Mitotic Cells (%),[1],71%
same,Population Normal (%),[1],78%
same,Population Pyknosed Nuclei (%),[1],40%
same,Population Tubulin-Different-Phenotype (%),[1],82%
same,Total Cell Count,[1],581
same,Population Apoptotic (%),[2],23%
same,Population Fragmented Nuclei (%),[2],2%
same,Population Healthy Nuclei (%),[2],83%
same,Population Hoechst High Intensity Objects (%),[2],9%
same,Population Membrane Permeable-Phenotype (%),[2],3%
same,Population Mitochondria Different-Phenotype (%),[2],64%
same,Population Mitotic Cells (%),[2],76%
same,Population Normal (%),[2],90%
same,Population Pyknosed Nuclei (%),[2],14%
same,Population Tubulin-Different-Phenotype (%),[2],98%
same,Total Cell Count,[2],860
same,Population Apoptotic (%),[3],29% and 75% and 67%
same,Population Healthy Nuclei (%),[3],36% and 49%
same,Population Hoechst High Intensity Objects (%),[3],18% and 11% and 13%
same,Population Mitochondria Different-Phenotype (%),[3],39% and 100% and 98%
same,Population Mitotic Cells (%),[3],70% and 24% and 32%
same,Population Normal (%),[3],81% and 88% and 86%
same,Population Pyknosed Nuclei (%),[3],38% and 43%
same,Population Tubulin-Different-Phenotype (%),[3],79% and 97%
same,Total Cell Count,[3],581 and 226 and 425
same,Population Fragmented Nuclei (%),[4],6% and 3% and 2%
same,Population Hoechst High Intensity Objects (%),[4],6% and 8% and 9%
same,Population Membrane Permeable-Phenotype (%),[4],12% and 10% and 4%
same,Population Mitochondria Different-Phenotype (%),[4],87% and 90% and 57%
same,Population Mitotic Cells (%),[4],40% and 30% and 79%
same,Population Normal (%),[4],93% and 91% and 90%
same,Population Tubulin-Different-Phenotype (%),[4],91% and 100% and 99%
same,Population Apoptotic (%),[5],43%
same,Population Fragmented Nuclei (%),[5],21%
same,Population Healthy Nuclei (%),[5],33%
same,Population Hoechst High Intensity Objects (%),[5],19%
same,Population Membrane Permeable-Phenotype (%),[5],7%
same,Population Mitochondria Different-Phenotype (%),[5],64%
same,Population Mitotic Cells (%),[5],56%
same,Population Normal (%),[5],80%
same,Population Pyknosed Nuclei (%),[5],45%
same,Population Tubulin-Different-Phenotype (%),[5],78%
same,Total Cell Count,[5],556
same,Population Apoptotic (%),[6],34%
same,Population Fragmented Nuclei (%),[6],2%
same,Population Healthy Nuclei (%),[6],82%
same,Population Hoechst High Intensity Objects (%),[6],9%
same,Population Membrane Permeable-Phenotype (%),[6],2%
same,Population Mitochondria Different-Phenotype (%),[6],81%
same,Population Mitotic Cells (%),[6],65%
same,Population Normal (%),[6],90%
same,Population Pyknosed Nuclei (%),[6],14%
same,Population Tubulin-Different-Phenotype (%),[6],98%
same,Total Cell Count,[6],887
same,Population Apoptotic (%),[7],55% and 82% and 67%
same,Population Healthy Nuclei (%),[7],32% and 22% and 44%
same,Population Hoechst High Intensity Objects (%),[7],19% and 13%
same,Population Membrane Permeable-Phenotype (%),[7],10% and 2%
same,Population Mitochondria Different-Phenotype (%),[7],63% and 100% and 98%
same,Population Mitotic Cells (%),[7],44% and 17% and 32%
same,Population Normal (%),[7],80% and 86%
same,Population Pyknosed Nuclei (%),[7],42% and 69% and 48%
same,Population Tubulin-Different-Phenotype (%),[7],80% and 91%
same,Total Cell Count,[7],565 and 241 and 453
same,Population Fragmented Nuclei (%),[8],6% and 3% and 4%
same,Population Hoechst High Intensity Objects (%),[8],6% and 7%
same,Population Membrane Permeable-Phenotype (%),[8],6% and 4%
same,Population Mitochondria Different-Phenotype (%),[8],92% and 95% and 77%
same,Population Normal (%),[8],93% and 92%
same,Population Tubulin-Different-Phenotype (%),[8],94% and 95% and 98%
same,Population Apoptotic (%),[9],87% and 71%
same,Population Fragmented Nuclei (%),[9],14%
same,Population Healthy Nuclei (%),[9],17% and 42%
same,Population Hoechst High Intensity Objects (%),[9],13% and 11%
same,Population Membrane Permeable-Phenotype (%),[9],0%
same,Population Mitochondria Different-Phenotype (%),[9],100% and 99%
same,Population Mitotic Cells (%),[9],12% and 28%
same,Population Normal (%),[9],86% and 88%
same,Population Pyknosed Nuclei (%),[9],68% and 49%
same,Population Tubulin-Different-Phenotype (%),[9],92%
same,Total Cell Count,[9],263 and 534
same,Population Apoptotic (%),[10],86% and 89%
same,Population Fragmented Nuclei (%),[10],6% and 7%
same,Population Healthy Nuclei (%),[10],21% and 15%
same,Population Hoechst High Intensity Objects (%),[10],12% and 9%
same,Population Membrane Permeable-Phenotype (%),[10],2%
same,Population Mitochondria Different-Phenotype (%),[10],91%
same,Population Mitotic Cells (%),[10],13% and 10%
same,Population Normal (%),[10],87% and 90%
same,Population Pyknosed Nuclei (%),[10],71% and 76%
same,Population Tubulin-Different-Phenotype (%),[10],85% and 70%
same,Total Cell Count,[10],182 and 236
